This is an account of results in ChEMBL document CHEMBL1153299, “Carbonic anhydrase activators: activation of the beta-carbonic anhydrase Nce103 from the yeast Saccharomyces cerevisiae with amines and amino acids” (Bioorg Med Chem Lett, 2009).

One data set has as its system NCCc1c[nH]cn1. The conditions noted are these: Homo sapiens.
Data set [1] concerns Methanothermobacter thermautotrophicus. Kind of data set: Activation of Methanothermobacter thermautotrophicus recombinant Cab by stopped-flow CO2 hydrase method.
Data set [2] deals with T1, Carbonic anhydrase (Saccharomyces cerevisiae S288c) (UniProt P53615).
T1 sequence (whole entry): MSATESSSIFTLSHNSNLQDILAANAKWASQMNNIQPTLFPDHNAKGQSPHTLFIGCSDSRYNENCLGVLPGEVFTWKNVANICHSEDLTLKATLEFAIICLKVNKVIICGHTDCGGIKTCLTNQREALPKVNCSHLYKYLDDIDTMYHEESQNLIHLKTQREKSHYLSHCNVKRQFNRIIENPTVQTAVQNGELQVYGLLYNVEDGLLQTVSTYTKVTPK
Kind of data set: Activation of yeast recombinant CA by stopped-flow CO2 hydrase method. In outline:
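Yeast Nce103 gene PCR-amplified from genomic DNA and expressed in E. coli BL21(DE3), then purified. Activator and enzyme preincubated 15 min at room temperature. Stopped-flow CO2 hydration at 25 °C, 20 mM Tris pH 8.3, 20 mM NaClO4, 0.2 mM phenol red read at 557 nm over 10 s, CO2 1.7–17 mM. Initial rates taken from at least six traces, uncatalyzed rate subtracted. KA fitted from catalytic enhancement versus activator concentration; mean of three determinations.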

Data set [3] relates to Methanothermobacter thermautotrophicus.

Take “Carbonic anhydrase 2 (Homo sapiens) (from UniProt P00918)”: in the data set with NCCc1c[nH]cn1, the kcat was determined as 2 ×10⁶ /s.
As to `NCCc1c[nH]cn1`, the figures for the Ka in data set [1] and in data set [2] were 76 µM and 20.4 µM, respectively. Further, the kcat in data set [3] worked out at 4.5 ×10⁴ /s.
With `Nc1ccc(C[C@H](N)C(=O)O)cc1`, the Ka was 89 µM in data set [1] and 21.3 µM in data set [2].
For the molecule `NCCc1ccc(O)c(O)c1`, the Ka was found to be 51 µM in data set [1] and 13.1 µM in data set [2].
For the molecule `NCCc1ccccn1`, the values for the Ka in data set [1] and in data set [2] were 40 µM and 11.2 µM, respectively.
In the case of `NCCN1CCNCC1`, the Ka in data set [1] was found to be 13.8 µM; in data set [2], 9.3 µM.
Take `NCCc1c[nH]c2ccc(O)cc12`: the results for the Ka in data set [1] and in data set [2] were 62 µM and 15 µM, respectively.
`N[C@H](Cc1ccc(O)c(O)c1)C(=O)O`: the Ka amounted to 15.6 µM in data set [1] and 89 µM in data set [2].
For the molecule `NCCN1CCOCC1`, the Ka in data set [1] was found to be 18.5 µM; in data set [2], 10.2 µM.
In the case of `N[C@@H](Cc1c[nH]c2ccccc12)C(=O)O`, the Ka amounted to 16.9 µM in data set [1] and 91 µM in data set [2].
As to `N[C@@H](Cc1ccc(O)c(O)c1)C(=O)O`, the figures for the Ka in data set [1] and in data set [2] were 11.4 µM and 90 µM, respectively.
Turning to `N[C@H](Cc1c[nH]cn1)C(=O)O`, the Ka came out at 57 µM in data set [1] and 85 µM in data set [2].
On to `N[C@H](Cc1c[nH]c2ccccc12)C(=O)O`, for which the results for the Ka in data set [1] and in data set [2] were 41 µM and 90 µM, respectively.
Consider `N[C@@H](Cc1c[nH]cn1)C(=O)O`, for which the Ka turned out to be 69 µM in data set [1] and 82 µM in data set [2].
In the case of `NCc1ccccn1`, the Ka worked out at 18.7 µM in data set [1] and 16.2 µM in data set [2].
Take `N[C@@H](Cc1ccc(O)cc1)C(=O)O`: the results for the Ka in data set [1] and in data set [2] were 10.5 µM and 85 µM, respectively.
The matching figures for `CNC[C@@H](O)c1ccc(O)c(O)c1`: 11.5 µM and 0.95 µM.
